# According to ChEMBL document CHEMBL1128519, “Semisynthetic chemical modification of the antifungal lipopeptide echinocandin B (ECB): structure-activity studies of the lipophilic and geometric parameters of polyarylated acyl analogs of ECB” (J Med Chem, 1995):
# Numbered stars: 1 amine (or outer) side, 2 acyl side, 3 side chain; on linkers, the order of the positions; unused ones are H or OH. Bridge positions count the residues as written; N and C are the ends. Square brackets hold non-standard residues; d marks the D form. Peptide text beside a SMILES is read from it. * marks the point of attachment. pTerphenylCO(4''-OnC5H11) = CCCCCOc1ccc(-c2ccc(-c3ccc(C(=O)*)cc3)cc2)cc1; Orn(4R-OH,5R-OH) = O=C([C@H](C[C@@H](O)[C@@H](O)N[*:3])N[*:1])[*:2]; Benzoyl(4-(biphenyl-4-yl)) = O=C(c1ccc(-c2ccc(-c3ccccc3)cc2)cc1)*; X16 = O=C(c1ccc(OCCOCCC23C[C@H]4C[C@@H](C2)C[C@@H](C3)C4)cc1)*; hTyr(3S-OH,4S-OH) = N[C@H](C(=O)O)[C@H](O)[C@@H](O)c1ccc(O)cc1; Benzoyl(4-(4-OctO-Ph)) = CCCCCCCCOc1ccc(-c2ccc(C(=O)*)cc2)cc1; X4 = CC(C)(C)OCCOc1ccc(-c2ccc(-c3ccc(C(=O)*)cc3)cc2)cc1; X17 = CCCCOCCOc1ccc(C#Cc2ccc(-c3ccc(C(=O)*)cc3)cc2)cc1; X1 = O=C(c1ccc(-c2ccc(-c3ccc(-c4ccccc4)cc3)cc2)cc1)*; X20 = CCCCCOc1ccc(C#Cc2ccc(-c3ccc(C(=O)*)cc3)cc2)cc1; X6 = CCCCOCCOc1ccc(-c2ccc(-c3ccc(C(=O)*)cc3)cc2)cc1; X7 = CCCCCCOc1ccc(-c2ccc(-c3ccc(C(=O)*)cc3)cc2)cc1; Pro(3S-OH,4S-Me) = C[C@H]1CN[C@H](C(=O)O)[C@H]1O; X14 = COc1ccc(C#Cc2ccc(-c3ccc(C(=O)*)cc3)cc2)cc1; Benzoyl(4-octyloxy) = CCCCCCCCOc1ccc(C(=O)*)cc1; X5 = O=C(c1ccc(C#Cc2ccc(C#Cc3ccccc3)cc2)cc1)*; X8 = O=C(c1ccc(-c2ccc(C#Cc3ccccc3)cc2)cc1)*; X9 = CCCCCCCCCCOc1ccc2cc(C(=O)*)ccc2c1; Hyp = O=C(O)[C@@H]1C[C@@H](O)CN1
# Experiments:
# [1] = biological target: Beta-1,3-glucan synthase (Candida albicans) (UniProt O13428); assay: In vitro inhibition of glucan synthase obtained from Candida albicans at a concentration of 10 ug/mL.
# Beta-1,3-glucan synthase (Candida albicans), sequence (O13428 as listed by the source): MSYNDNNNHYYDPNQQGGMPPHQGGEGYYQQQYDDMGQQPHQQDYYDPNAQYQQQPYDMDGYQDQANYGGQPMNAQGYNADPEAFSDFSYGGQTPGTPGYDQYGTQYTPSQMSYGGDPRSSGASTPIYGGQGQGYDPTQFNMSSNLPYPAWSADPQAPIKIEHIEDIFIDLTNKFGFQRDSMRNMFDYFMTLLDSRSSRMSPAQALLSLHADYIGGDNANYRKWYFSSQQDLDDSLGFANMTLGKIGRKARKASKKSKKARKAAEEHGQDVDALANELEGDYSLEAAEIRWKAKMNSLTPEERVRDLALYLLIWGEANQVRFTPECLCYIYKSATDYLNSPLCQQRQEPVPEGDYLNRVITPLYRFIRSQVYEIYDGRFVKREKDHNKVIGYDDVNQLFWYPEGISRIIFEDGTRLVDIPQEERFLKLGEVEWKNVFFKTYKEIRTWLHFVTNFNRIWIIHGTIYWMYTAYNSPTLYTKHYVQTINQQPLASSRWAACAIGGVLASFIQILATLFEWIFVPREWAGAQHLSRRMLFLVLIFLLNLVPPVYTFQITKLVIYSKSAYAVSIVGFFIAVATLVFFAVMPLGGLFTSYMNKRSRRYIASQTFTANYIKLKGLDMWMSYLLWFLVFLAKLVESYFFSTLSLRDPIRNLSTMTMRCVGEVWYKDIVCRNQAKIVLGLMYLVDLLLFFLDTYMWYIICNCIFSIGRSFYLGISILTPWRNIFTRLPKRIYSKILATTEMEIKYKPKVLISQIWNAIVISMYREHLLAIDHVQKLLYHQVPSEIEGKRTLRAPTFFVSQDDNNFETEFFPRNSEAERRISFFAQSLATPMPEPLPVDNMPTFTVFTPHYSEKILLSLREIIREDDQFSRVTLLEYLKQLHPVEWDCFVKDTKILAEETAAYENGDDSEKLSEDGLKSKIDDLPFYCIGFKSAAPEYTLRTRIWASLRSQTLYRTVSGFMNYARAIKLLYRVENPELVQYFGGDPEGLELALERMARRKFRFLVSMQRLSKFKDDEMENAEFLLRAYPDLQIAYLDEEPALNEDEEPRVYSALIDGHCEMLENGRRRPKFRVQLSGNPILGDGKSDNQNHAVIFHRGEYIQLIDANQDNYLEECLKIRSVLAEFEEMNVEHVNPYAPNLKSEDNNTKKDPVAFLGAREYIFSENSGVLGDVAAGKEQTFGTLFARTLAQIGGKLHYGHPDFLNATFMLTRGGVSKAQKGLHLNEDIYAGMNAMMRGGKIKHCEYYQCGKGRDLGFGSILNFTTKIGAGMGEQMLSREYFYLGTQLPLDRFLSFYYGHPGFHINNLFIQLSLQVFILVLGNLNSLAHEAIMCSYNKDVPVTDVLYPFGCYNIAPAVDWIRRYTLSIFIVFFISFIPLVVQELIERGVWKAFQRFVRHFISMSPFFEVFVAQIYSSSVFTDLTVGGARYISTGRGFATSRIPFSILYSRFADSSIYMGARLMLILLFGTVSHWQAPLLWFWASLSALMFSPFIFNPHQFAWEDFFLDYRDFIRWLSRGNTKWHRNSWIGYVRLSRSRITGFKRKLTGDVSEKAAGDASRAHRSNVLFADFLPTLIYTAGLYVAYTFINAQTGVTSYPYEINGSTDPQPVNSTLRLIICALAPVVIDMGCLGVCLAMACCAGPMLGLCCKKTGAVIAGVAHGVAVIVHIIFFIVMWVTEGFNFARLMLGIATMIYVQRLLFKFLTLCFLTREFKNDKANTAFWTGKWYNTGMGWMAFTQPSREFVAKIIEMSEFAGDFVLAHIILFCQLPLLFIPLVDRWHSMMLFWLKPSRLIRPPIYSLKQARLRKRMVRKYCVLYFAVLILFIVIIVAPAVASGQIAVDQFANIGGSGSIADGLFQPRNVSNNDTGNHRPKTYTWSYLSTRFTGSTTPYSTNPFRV
# Summary of the method: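 Purified, solubilized β-(1,3)-D-glucan synthase prepared from C. albicans. Percent inhibition measured at 10 µg/mL compound, single determination.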
# Candida albicans [2] = assay: In vivo antifungal activity administered orally against Candida albicans infections in mice.; format: functional; settings: po
# Summary of the method: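 X-irradiated (400 r, 24 h prior) male ICR mice infected iv with 2 × 10^6 C. albicans A26 cells. Oral gavage in cremophor (5%)/linoleic acid (8%)/water vehicle, b.i.d. × 4 starting immediately post-infection. 10 mice per dose level. Study ends at day 7; ED50 = dose giving 50% survival, by Reed-Muench.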
# Candida albicans [3] = assay: Antifungal activity against Candida albicans; format: functional
# Summary of the method: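 Broth microdilution, C. albicans A26 (ATCC 62342) grown on Sabouraud dextrose agar at 35 °C; inoculum 1 × 10^5 conidia/mL in antibiotic 3 broth. Compounds dissolved at 1.0 mg/mL in methanol, 2-fold serial dilutions from 80 µg/mL, duplicate. Read after 48 h at 35 °C. MIC = lowest concentration completely inhibiting visible growth.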
# Candida albicans [4] = assay: In vivo antifungal activity administered intraperitoneally against Candida albicans infections in mice.; format: functional; settings: ip
# Summary of the method: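 Male ICR mice (18-20 g), X-irradiated with 400 r 24 h before iv tail-vein infection with 2 × 10^6 C. albicans A26 cells in saline. Compounds suspended in β-cyclodextrin, given parenterally at 0, 4, 24 and 48 h post-infection. 10 mice per dose, top dose 10 mg/kg with 2-fold dilutions down to 0.039 mg/kg. 7-day survival; ED50 by Reed-Muench.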
SMILES,inhibition [1] [%],ED50 (Candida albicans [2]) [mg/kg],MIC (Candida albicans [3]) [µg/mL],ED50 (Candida albicans [4]) [mg/kg]
"CCCCOCCOc1ccc(-c2ccc(-c3ccc(C(=O)N[C@H]4C[C@@H](O)[C@@H](O)NC(=O)[C@@H]5[C@@H](O)[C@@H](C)CN5C(=O)[C@H]([C@@H](C)O)NC(=O)[C@H]([C@H](O)[C@@H](O)c5ccc(O)cc5)NC(=O)[C@@H]5C[C@@H](O)CN5C(=O)[C@H]([C@@H](C)O)NC4=O)cc3)cc2)cc1 (X6-[Orn(4R-OH,5R-OH)]T[Hyp][hTyr(3S-OH,4S-OH)]T[Pro(3S-OH,4S-Me)]; lactam 1-C)",80.1,13.6,0.03,0.3
"CCCCCCCCOc1ccc(C(=O)N[C@H]2C[C@@H](O)[C@@H](O)NC(=O)[C@@H]3[C@@H](O)[C@@H](C)CN3C(=O)[C@H]([C@@H](C)O)NC(=O)[C@H]([C@H](O)[C@@H](O)c3ccc(O)cc3)NC(=O)[C@@H]3C[C@@H](O)CN3C(=O)[C@H]([C@@H](C)O)NC2=O)cc1 [CILOFUNGIN] ({Benzoyl(4-octyloxy)}-[Orn(4R-OH,5R-OH)]T[Hyp][hTyr(3S-OH,4S-OH)]T[Pro(3S-OH,4S-Me)]; lactam 1-C)",76,> 400,0.312,7.6
"C[C@@H](O)[C@@H]1NC(=O)[C@H]([C@H](O)[C@@H](O)c2ccc(O)cc2)NC(=O)[C@@H]2C[C@@H](O)CN2C(=O)[C@H]([C@@H](C)O)NC(=O)[C@@H](NC(=O)c2ccc(-c3ccc(C#Cc4ccccc4)cc3)cc2)C[C@@H](O)[C@@H](O)NC(=O)[C@@H]2[C@@H](O)[C@@H](C)CN2C1=O (X8-[Orn(4R-OH,5R-OH)]T[Hyp][hTyr(3S-OH,4S-OH)]T[Pro(3S-OH,4S-Me)]; lactam 1-C)",75.8,18.8,0.039,0.6
"CCCCCOc1ccc(C#Cc2ccc(-c3ccc(C(=O)N[C@H]4C[C@@H](O)[C@@H](O)NC(=O)[C@@H]5[C@@H](O)[C@@H](C)CN5C(=O)[C@H]([C@@H](C)O)NC(=O)[C@H]([C@H](O)[C@@H](O)c5ccc(O)cc5)NC(=O)[C@@H]5C[C@@H](O)CN5C(=O)[C@H]([C@@H](C)O)NC4=O)cc3)cc2)cc1 (X20-[Orn(4R-OH,5R-OH)]T[Hyp][hTyr(3S-OH,4S-OH)]T[Pro(3S-OH,4S-Me)]; lactam 1-C)",82.3,8.8,< 0.01,
"CCCCCCCCOc1ccc(-c2ccc(C(=O)N[C@H]3C[C@@H](O)[C@@H](O)NC(=O)[C@@H]4[C@@H](O)[C@@H](C)CN4C(=O)[C@H]([C@@H](C)O)NC(=O)[C@H]([C@H](O)[C@@H](O)c4ccc(O)cc4)NC(=O)[C@@H]4C[C@@H](O)CN4C(=O)[C@H]([C@@H](C)O)NC3=O)cc2)cc1 ({Benzoyl(4-(4-OctO-Ph))}-[Orn(4R-OH,5R-OH)]T[Hyp][hTyr(3S-OH,4S-OH)]T[Pro(3S-OH,4S-Me)]; lactam 1-C)",81.5,27.3,0.0025,0.5
"C[C@@H](O)[C@@H]1NC(=O)[C@H]([C@H](O)[C@@H](O)c2ccc(O)cc2)NC(=O)[C@@H]2C[C@@H](O)CN2C(=O)[C@H]([C@@H](C)O)NC(=O)[C@@H](NC(=O)c2ccc(-c3ccc(-c4ccc(-c5ccccc5)cc4)cc3)cc2)C[C@@H](O)[C@@H](O)NC(=O)[C@@H]2[C@@H](O)[C@@H](C)CN2C1=O (X1-[Orn(4R-OH,5R-OH)]T[Hyp][hTyr(3S-OH,4S-OH)]T[Pro(3S-OH,4S-Me)]; lactam 1-C)",74.7,39.7,< 0.01,0.4
"C[C@@H](O)[C@@H]1NC(=O)[C@H]([C@H](O)[C@@H](O)c2ccc(O)cc2)NC(=O)[C@@H]2C[C@@H](O)CN2C(=O)[C@H]([C@@H](C)O)NC(=O)[C@@H](NC(=O)c2ccc(-c3ccc(-c4ccc(OCCOC(C)(C)C)cc4)cc3)cc2)C[C@@H](O)[C@@H](O)NC(=O)[C@@H]2[C@@H](O)[C@@H](C)CN2C1=O (X4-[Orn(4R-OH,5R-OH)]T[Hyp][hTyr(3S-OH,4S-OH)]T[Pro(3S-OH,4S-Me)]; lactam 1-C)",76.1,21.3,0.06,0.4
"COc1ccc(C#Cc2ccc(-c3ccc(C(=O)N[C@H]4C[C@@H](O)[C@@H](O)NC(=O)[C@@H]5[C@@H](O)[C@@H](C)CN5C(=O)[C@H]([C@@H](C)O)NC(=O)[C@H]([C@H](O)[C@@H](O)c5ccc(O)cc5)NC(=O)[C@@H]5C[C@@H](O)CN5C(=O)[C@H]([C@@H](C)O)NC4=O)cc3)cc2)cc1 (X14-[Orn(4R-OH,5R-OH)]T[Hyp][hTyr(3S-OH,4S-OH)]T[Pro(3S-OH,4S-Me)]; lactam 1-C)",81,19,0.02,
"CCCCCCCCCCOc1ccc2cc(C(=O)N[C@H]3C[C@@H](O)[C@@H](O)NC(=O)[C@@H]4[C@@H](O)[C@@H](C)CN4C(=O)[C@H]([C@@H](C)O)NC(=O)[C@H]([C@H](O)[C@@H](O)c4ccc(O)cc4)NC(=O)[C@@H]4C[C@@H](O)CN4C(=O)[C@H]([C@@H](C)O)NC3=O)ccc2c1 (X9-[Orn(4R-OH,5R-OH)]T[Hyp][hTyr(3S-OH,4S-OH)]T[Pro(3S-OH,4S-Me)]; lactam 1-C)",82.2,46.1,0.005,1.6
"CCCCOCCOc1ccc(C#Cc2ccc(-c3ccc(C(=O)N[C@H]4C[C@@H](O)[C@@H](O)NC(=O)[C@@H]5[C@@H](O)[C@@H](C)CN5C(=O)[C@H]([C@@H](C)O)NC(=O)[C@H]([C@H](O)[C@@H](O)c5ccc(O)cc5)NC(=O)[C@@H]5C[C@@H](O)CN5C(=O)[C@H]([C@@H](C)O)NC4=O)cc3)cc2)cc1 (X17-[Orn(4R-OH,5R-OH)]T[Hyp][hTyr(3S-OH,4S-OH)]T[Pro(3S-OH,4S-Me)]; lactam 1-C)",81.9,10.6,0.02,
"C[C@@H](O)[C@@H]1NC(=O)[C@H]([C@H](O)[C@@H](O)c2ccc(O)cc2)NC(=O)[C@@H]2C[C@@H](O)CN2C(=O)[C@H]([C@@H](C)O)NC(=O)[C@@H](NC(=O)c2ccc(OCCOCCC34C[C@H]5C[C@@H](C3)C[C@@H](C4)C5)cc2)C[C@@H](O)[C@@H](O)NC(=O)[C@@H]2[C@@H](O)[C@@H](C)CN2C1=O (X16-[Orn(4R-OH,5R-OH)]T[Hyp][hTyr(3S-OH,4S-OH)]T[Pro(3S-OH,4S-Me)]; lactam 1-C)",72.3,> 50,0.039,
"CCCCCOc1ccc(-c2ccc(-c3ccc(C(=O)N[C@H]4C[C@@H](O)[C@@H](O)NC(=O)[C@@H]5[C@@H](O)[C@@H](C)CN5C(=O)[C@H]([C@@H](C)O)NC(=O)[C@H]([C@H](O)[C@@H](O)c5ccc(O)cc5)NC(=O)[C@@H]5C[C@@H](O)CN5C(=O)[C@H]([C@@H](C)O)NC4=O)cc3)cc2)cc1 [ANIDULAFUNGIN] ({pTerphenylCO(4''-OnC5H11)}-[Orn(4R-OH,5R-OH)]T[Hyp][hTyr(3S-OH,4S-OH)]T[Pro(3S-OH,4S-Me)]; lactam 1-C)",75,7.8,0.005,0.3
"C[C@@H](O)[C@@H]1NC(=O)[C@H]([C@H](O)[C@@H](O)c2ccc(O)cc2)NC(=O)[C@@H]2C[C@@H](O)CN2C(=O)[C@H]([C@@H](C)O)NC(=O)[C@@H](NC(=O)c2ccc(-c3ccc(-c4ccccc4)cc3)cc2)C[C@@H](O)[C@@H](O)NC(=O)[C@@H]2[C@@H](O)[C@@H](C)CN2C1=O ({Benzoyl(4-(biphenyl-4-yl))}-[Orn(4R-OH,5R-OH)]T[Hyp][hTyr(3S-OH,4S-OH)]T[Pro(3S-OH,4S-Me)]; lactam 1-C)",78.8,> 50,0.078,1.3
"CCCCCCOc1ccc(-c2ccc(-c3ccc(C(=O)N[C@H]4C[C@@H](O)[C@@H](O)NC(=O)[C@@H]5[C@@H](O)[C@@H](C)CN5C(=O)[C@H]([C@@H](C)O)NC(=O)[C@H]([C@H](O)[C@@H](O)c5ccc(O)cc5)NC(=O)[C@@H]5C[C@@H](O)CN5C(=O)[C@H]([C@@H](C)O)NC4=O)cc3)cc2)cc1 (X7-[Orn(4R-OH,5R-OH)]T[Hyp][hTyr(3S-OH,4S-OH)]T[Pro(3S-OH,4S-Me)]; lactam 1-C)",,6.8,0.03,0.8
"C[C@@H](O)[C@@H]1NC(=O)[C@H]([C@H](O)[C@@H](O)c2ccc(O)cc2)NC(=O)[C@@H]2C[C@@H](O)CN2C(=O)[C@H]([C@@H](C)O)NC(=O)[C@@H](NC(=O)c2ccc(C#Cc3ccc(C#Cc4ccccc4)cc3)cc2)C[C@@H](O)[C@@H](O)NC(=O)[C@@H]2[C@@H](O)[C@@H](C)CN2C1=O (X5-[Orn(4R-OH,5R-OH)]T[Hyp][hTyr(3S-OH,4S-OH)]T[Pro(3S-OH,4S-Me)]; lactam 1-C)",81.3,16,0.01,4.5
